# From ChEMBL document CHEMBL4342470, “Detection of Active Granzyme A in NK92 Cells with Fluorescent Activity-Based Probe” (J Med Chem, 2020)
# Active and inactive are the calls of the source. No cut-off for these calls is given here. Non-standard residues stand in square brackets, D forms with d. Residues, ends and D or L forms follow the SMILES beside them. ξ: configuration not given here. *: point of attachment. Phe(4-guanidino) = N=C(N)Nc1ccc(C[C@H](N)C(=O)O)cc1; Oic(3aξ,7aξ) = O=C(O)[C@@H]1CC2CCCCC2N1; Phe(4-F) = N[C@@H](Cc1ccc(F)cc1)C(=O)O; ACC = NC(=O)Cc1cc(=O)oc2cc(N*)ccc12; Met(O) = CS(=O)CC[C@H](N)C(=O)O; Tic = O=C(O)[C@@H]1Cc2ccccc2CN1; X1 = Clc1cccc(Cl)c1C*
# Assays:
# [1] = target: T1, Granzyme A (Homo sapiens) (UniProt P12544); assay: Substrate activity at Granzyme A (unknown origin) expressed in Pichia pastoris incubated for 30 mins by fluorescence based assay
# T1 sequence (whole entry): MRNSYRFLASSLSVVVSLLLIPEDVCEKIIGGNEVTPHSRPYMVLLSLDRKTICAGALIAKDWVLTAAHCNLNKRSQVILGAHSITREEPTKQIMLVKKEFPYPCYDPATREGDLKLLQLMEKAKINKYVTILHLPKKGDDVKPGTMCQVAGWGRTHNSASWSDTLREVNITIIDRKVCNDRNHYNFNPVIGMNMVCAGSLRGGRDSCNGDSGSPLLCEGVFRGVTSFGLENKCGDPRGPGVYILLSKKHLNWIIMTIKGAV
# [2] = target: Granzyme B (Homo sapiens) (UniProt P10144); assay: Substrate activity at Granzyme B (unknown origin) expressed in Pichia pastoris assessed as compound hydrolysis at 200 uM incubated for 30 mins by fluorescence based assay relative to control
# Granzyme B (Homo sapiens), sequence (P10144 whole entry): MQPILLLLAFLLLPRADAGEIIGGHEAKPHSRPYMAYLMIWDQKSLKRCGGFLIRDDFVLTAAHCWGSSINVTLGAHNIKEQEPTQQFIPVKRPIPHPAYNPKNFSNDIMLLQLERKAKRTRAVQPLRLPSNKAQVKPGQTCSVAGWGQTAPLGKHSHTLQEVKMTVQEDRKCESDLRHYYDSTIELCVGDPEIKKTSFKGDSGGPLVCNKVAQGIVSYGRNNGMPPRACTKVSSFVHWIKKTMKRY
# [3] = target: T2, Granzyme K (Homo sapiens) (UniProt P49863); assay: Substrate activity at Granzyme K (unknown origin) expressed in Pichia pastoris assessed as compound hydrolysis at 200 uM incubated for 30 mins by fluorescence based assay relative to control; set-up: scale not given: the % may be the effect or the level left
# T2 sequence (whole entry): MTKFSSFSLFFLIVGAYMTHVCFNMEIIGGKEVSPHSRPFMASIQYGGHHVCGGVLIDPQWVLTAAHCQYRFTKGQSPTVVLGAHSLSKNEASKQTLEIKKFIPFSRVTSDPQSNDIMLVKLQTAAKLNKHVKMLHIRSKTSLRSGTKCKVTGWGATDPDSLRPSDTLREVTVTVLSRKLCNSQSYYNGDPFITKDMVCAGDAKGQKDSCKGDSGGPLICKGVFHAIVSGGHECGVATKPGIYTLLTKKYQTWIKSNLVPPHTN
# [4] = target: T1, Granzyme A (Homo sapiens); assay: Inhibition of Granzyme A (unknown origin) expressed in Pichia pastoris assessed as second- order inhibition rate constant (Kobs/I ratio) pre-incubated with SK15 substrate for 15 mins before enzyme addition by spectrofluorometry
# Method in brief: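 Recombinant GrA at 350 nM, pre-warmed at 37 °C, added to SK15 substrate that had been preincubated 15 min at 37 °C with varied inhibitor or probe (inhibitor range 714–333 nM, SK15 10 μM). Tris/NaCl/CaCl2/Tween-20 buffer, pH 7.5. AMC-type fluorescence at 355/460 nm under pseudo-first-order conditions to give kobs/I. Mean of at least three experiments with standard deviation.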
# [5] = target: T2, Granzyme K (Homo sapiens); assay: Inhibition of Granzyme K (unknown origin) expressed in Pichia pastoris using GrKref substrate by spectrofluorometry relative to control; conditions: concentration not given here
# Method in brief: (§1)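 Each enzyme preincubated 30 min at 37 °C with 10 μM compound, then its matched ACC substrate added (SK15 for GrA, GrKref, GrBref, Ac-KVPL-ACC for GrM, and the PR3 and hNE substrates). Enzyme levels: GrK 488 nM, GrB 18 nM, GrM 74 nM, hNE 3.3 nM, PR3 3.4 nM. Reference substrates at 200 μM. Fluorescence read at 355/460 nm; residual activity relative to an untreated enzyme control.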
# [6] = target: T3, Granzyme M (Homo sapiens) (UniProt P51124); assay: Inhibition of Granzyme M (unknown origin) expressed in Pichia pastoris using Ac-Lys-Val-Pro-Leu-ACC substrate by spectrofluorometry relative to control; conditions: concentration not given here; method in brief: as §1
# T3 sequence (whole entry): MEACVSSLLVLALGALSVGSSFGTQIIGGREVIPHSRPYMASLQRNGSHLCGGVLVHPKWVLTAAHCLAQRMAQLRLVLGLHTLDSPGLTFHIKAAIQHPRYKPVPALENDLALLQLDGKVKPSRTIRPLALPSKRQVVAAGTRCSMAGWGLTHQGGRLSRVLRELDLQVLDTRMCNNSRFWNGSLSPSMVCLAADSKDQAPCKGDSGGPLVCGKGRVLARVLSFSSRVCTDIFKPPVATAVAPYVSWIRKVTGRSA
# [7] = target: Granzyme B (Homo sapiens) (UniProt P10144); assay: Inhibition of Granzyme B (unknown origin) expressed in Pichia pastoris using GrBref substrate by spectrofluorometry relative to control; conditions: concentration not given here; method in brief: as §1
# [8] = target: T1, Granzyme A (Homo sapiens); assay: Inhibition of Granzyme A (unknown origin) expressed in Pichia pastoris using SK15 substrate by spectrofluorometry relative to control; conditions: concentration not given here; method in brief: as §1
# [9] = target: T4, Myeloblastin (Homo sapiens) (UniProt P24158); assay: Inhibition of PR3 (unknown origin) expressed in Pichia pastoris using Ac-Glu(O-Bzl)-Lys(Ac)-Hyp(Bzl)-Nva-ACC substrate by spectrofluorometry relative to control; conditions: concentration not given here; method in brief: as §1
# T4 sequence (whole entry): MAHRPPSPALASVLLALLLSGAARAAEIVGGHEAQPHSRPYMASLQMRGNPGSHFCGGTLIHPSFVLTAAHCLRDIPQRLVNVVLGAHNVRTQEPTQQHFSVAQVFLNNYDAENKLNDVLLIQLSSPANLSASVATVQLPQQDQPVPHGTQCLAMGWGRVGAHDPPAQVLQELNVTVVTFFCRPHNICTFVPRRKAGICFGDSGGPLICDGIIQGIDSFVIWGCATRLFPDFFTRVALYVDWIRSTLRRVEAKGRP
# [10] = target: T5, Neutrophil elastase (Homo sapiens) (UniProt P08246); assay: Inhibition of human neutrophil elastase expressed in Pichia pastoris using Ac-Arg(NO)2-Glu(Bzl)-Oic-Abu-ACC substrate by spectrofluorometry relative to control; conditions: concentration not given here; method in brief: as §1
# T5 sequence (whole entry): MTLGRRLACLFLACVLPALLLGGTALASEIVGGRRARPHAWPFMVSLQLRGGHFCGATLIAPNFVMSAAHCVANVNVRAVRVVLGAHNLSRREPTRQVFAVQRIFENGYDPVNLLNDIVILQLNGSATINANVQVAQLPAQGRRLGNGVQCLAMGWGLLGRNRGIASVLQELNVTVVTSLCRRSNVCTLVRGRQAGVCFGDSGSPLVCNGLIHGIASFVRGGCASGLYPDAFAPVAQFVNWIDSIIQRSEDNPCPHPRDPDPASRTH
smiles,measurement,setting,value
CC(=O)N[C@@H](CC[S+](C)[O-])C(=O)NCC(=O)N[C@@H](Cc1ccc(F)cc1)C(=O)N[C@@H](Cc1ccc(NC(=N)N)cc1)C(=O)Nc1ccc2c(CC(N)=O)cc(=O)oc2c1 (stereo not given in full) (Ac-[Met(O)]G[Phe(4-F)][Phe(4-guanidino)]-{ACC}),Activity,[1],Active
"CC(=O)N1Cc2ccccc2C[C@H]1C(=O)NCC(=O)N1C2CCCCC2C[C@H]1C(=O)N[C@@H](Cc1ccc(NC(=N)N)cc1)C(=O)Nc1ccc2c(CC(N)=O)cc(=O)oc2c1 (stereo not given in full) (Ac-[Tic]G[Oic(3aξ,7aξ)][Phe(4-guanidino)]-{ACC})",Activity,[1],Active
"CC(=O)N1Cc2ccccc2C[C@H]1C(=O)NCC(=O)N1C2CCCCC2C[C@H]1C(=O)N[C@@H](CCCNC(=N)N)C(=O)Nc1ccc2c(CC(N)=O)cc(=O)oc2c1 (stereo partly drawn) (Ac-[Tic]G[Oic(3aξ,7aξ)]R-{ACC})",Activity,[2],inactive
same,Activity,[3],20%
CC(=O)N[C@@H](CC[S+](C)[O-])C(=O)NCC(=O)N1CC(OCc2ccccc2)C[C@H]1C(=O)Nc1cccc(C(=O)Nc2ccc3c(CC(N)=O)cc(=O)oc3c2)c1 (stereo not given in full),Activity,[2],Active
COC(=O)CCC(=O)N1Cc2ccccc2C[C@H]1C(=O)NCC(=O)N1C2CCCCC2C[C@H]1C(=O)NC(CCCNC(=N)N)P(=O)(Oc1ccccc1)Oc1ccccc1 (stereo not given in full),Ratio,[4],171000 s⁻¹ M⁻¹
same,inhibition,[5],< 20%
same,inhibition,[6],< 20%
same,inhibition,[7],< 20%
same,inhibition,[8],< 20%
same,inhibition,[9],< 20%
same,inhibition,[10],< 20%
CC(=O)N[C@@H](CC[S+](C)[O-])C(=O)NCC(=O)N[C@@H](Cc1ccc(OCc2c(Cl)cccc2Cl)cc1)C(=O)N[C@@H](CCCNC(=N)N)C(=O)Nc1ccc2c(CC(N)=O)cc(=O)oc2c1 (stereo partly drawn) (Ac-[Met(O)]GY(X1)R-{ACC}),Activity,[1],Active
CC(=O)N[C@@H](CC[S+](C)[O-])C(=O)NCC(=O)N[C@@H](Cc1ccc(OCc2c(Cl)cccc2Cl)cc1)C(=O)N[C@@H](Cc1ccc(NC(=N)N)cc1)C(=O)Nc1ccc2c(CC(N)=O)cc(=O)oc2c1 (stereo not given in full) (Ac-[Met(O)]GY(X1)[Phe(4-guanidino)]-{ACC}),Activity,[1],Active
CC(=O)N1Cc2ccccc2C[C@H]1C(=O)N[C@@H](CCc1nc2ccccc2s1)C(=O)N1C2CCCCC2C[C@H]1C(=O)N[C@@H](Cc1ccc(NC(=N)N)cc1)C(=O)Nc1ccc2c(CC(N)=O)cc(=O)oc2c1 (stereo not given in full),Activity,[1],Active
